Compound activity deposited in PubChem by several laboratories.
Compounds with a hit are over-represented: about 5.1% of the library has one in this group of screens.
STAT1 activator – activators of IFN-gamma induced STAT1 signaling; NIH 3T3 STAT1-luciferase reporter, luminescence; 100% = IFN-gamma alone, no compound; AID 932; activation (% of control), % at 5.5 µM; actives 2.6% (n = 200,000);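 active = activation above the screen-wide mean activation plus 3 SD, cut at about 130% in these data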;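 note: raw ratio to IFN-gamma control signal so 100% means no change and 0% no light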
NF-kB neuron act – compounds increasing NF-kB expression in human neuronal cells; NF-kB reporter expression; stronger effect = higher value; fold change at 12.5 µM; actives 1.6% (n = 190,000); AID 1239; in the data active = fold change above about 3.3
STAT3 activator – increases IL-6 driven STAT3 reporter signal; U3A cells, IL-6 STAT3-luciferase reporter, luminescence; 100% = signal with IL-6 EC80 alone; activation (% of control), % at 5.6 µM; actives 0.91% (n = 190,000);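 active = activation above the screen-wide mean of compound activation plus 3 SD, cut at about 130% in these data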;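 note: 0% = background luminescence of wells with medium and substrate only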
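Test system: human U3A cells carrying STAT3-luciferase construct; control set: IL-6-only wells as 100% reference; timing: compound pre-incubation 1 h before IL-6, then 6 h stimulation at 37 °C; also added: IL-6 stimulus at 33 ng/mL final; evaluation: % activation versus median of IL-6-stimulated wells; detection: reporter luminescence signal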
STAT1 blocker – reduces IFN-gamma driven STAT1 reporter signal | actives 0.35% (n = 200,000) | AID 920 | inhibition, % at 5.5 µM | NIH 3T3 STAT1-luciferase reporter, luminescence;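 active = inhibition above a set limit, the mean inhibition across all tested compounds plus 3 SD, cut at about 34% in these data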;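 note: 0% = IFN-gamma with DMSO and 100% = IFN-gamma with 300 µM nifuroxazide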
APP 5'UTR act – APP 5'UTR luciferase reporter activation; SH-SY5Y APP 5'UTR luciferase reporter, luminescence; zero percent = DMSO vehicle wells; activation, % at 2 µM; actives 1% (n = 190,000);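 active = activation above a set limit, based on mean plus 3 SD of controls, cut at about 140% in these data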
STAT3 inh-1 – reduces IL-6 driven STAT3 reporter signal; actives 0.89% (n = 190,000); U3A cells, IL-6 STAT3-luciferase reporter, luminescence; host cell line lacks STAT1; inhibition, % at 5.5 µM;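 active = inhibition above the mean inhibition across all screened compounds plus 3 SD, cut at about 44% in these data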;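 note: 0% = DMSO only wells and 100% = 100 µM nifuroxazide control wells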
STAT3 inh-2 – STAT3 inhibition, confirmation assay; inhibition, % at 5.7 µM; shares compounds with STAT3 inh-1; U3A cells, IL-6 STAT3 luciferase reporter, luminescence; cell line lacks STAT1; actives 45% (n = 1,200);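 active = inhibition above the hit cutoff computed for the primary STAT3 screen, cut at about 44% in these data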;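 note: 0% = IL-6 plus DMSO and 100% = IL-6 plus nifuroxazide control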
NFkB inh STAT3ct – counter-screen for STAT3 inhibitors: NF-kappaB inhibition; inhibition, % at 5.7 µM; HEK293T NF-kB luciferase reporter, TNF-alpha induced; shares compounds with STAT3 inh-1; actives 36% (n = 1,200);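 active = inhibition above the mean of solvent-only control wells plus 3 SD, cutoff set per campaign, cut at about 13% in these data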;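 note: 0% = TNF-alpha with DMSO and 100% = TNF-alpha with MG high control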
STAT1 inh STAT3c – STAT1 inhibition in STAT3 inhibitor counter-screen; shares compounds with STAT3 inh-1; NIH 3T3 STAT1-luciferase reporter, IFN-gamma induced, luminescence; inhibition, % at 5.7 µM; actives 27% (n = 1,200);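 active = inhibition above the mean plus 3 SD of solvent-only control wells, limit set per screening run, cut at about 16% in these data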;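 note: 0% = DMSO with IFN-gamma and 100% = nifuroxazide control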
An asterisk follows results filed as active; x = no result given.

SMILES	STAT1 activator	NF-kB neuron act	STAT3 activator	STAT1 blocker	APP 5'UTR act	STAT3 inh-1	STAT3 inh-2	NFkB inh STAT3ct	STAT1 inh STAT3c
COc1ccc(/C=N\n2nnc3ccccc32)cc1	70	3.1	25	31	191*	93*	62*	32*	-14
COc1ccccc1-n1cc([C@@H]2C[C@H]3CN(c4ccccc4)C(=O)[C@]34CCCN24)cn1	111	0.79	114	-14	-95	-11	x	x	x
CCCCNC(=S)N/N=C1\C(=O)c2cccc3cccc1c23	97	1	85	3	8	24	x	x	x
Cn1c(=O)n(C)c2cc(NS(=O)(=O)c3ccc(C(C)(C)C)cc3)ccc21	85	0.71	75	15	0	33	x	x	x
O=C(c1cccs1)c1ccc(-c2cccs2)s1	77	5.3*	54	25	158*	61*	21	-8	-77
COc1ccc(C(=O)N2CCN(c3ccc([N+](=O)[O-])c(NCCc4ccc(OC)c(OC)c4)c3)CC2)cc1	77	0.33	43	26	-18	70*	87*	42*	29*
Cc1c(C(=O)NCC2CCCO2)oc2ccc(S(=O)(=O)N3CCCC3)cc12 (stereo unspecified)	106	0.37	94	-8	-7	12	x	x	x
CCN(CC)C(=O)c1ccc(S(=O)(=O)N2CCC(c3nc4ccccc4s3)CC2)cc1	84	0.85	46	22	27	67*	51*	11	18*
O=C(Nc1nnc(-c2ccco2)s1)c1ccccc1	125	4.2*	64	-28	161*	47*	13	-29	-100
COC(=O)CSc1nc(C)c2c(n1)CCCC2	99	1.5	91	-1	-3	12	x	x	x
Cc1cccc2cc3c(N)c(C#N)sc3nc12	110	1	64	-11	-16	50*	29	-7	-27
CCOC(=O)N1CCN(C(=S)Nc2ccc(C)cc2)CC1	108	1.1	103	-9	-1	1	x	x	x
COCCn1c(C)cc(C(=O)COC(=O)c2ccccc2Br)c1C	21	0.38	27	86*	30	85*	x	x	x
COc1ccc(OCC(=O)Nc2nccs2)cc1	69	3.9*	43	31	104	69*	29	-17	-40
CCC1CCC(C(=O)NC(C(=O)NCCCN2CCCCC2C)C(C)C)CC1 (stereo unspecified)	99	0.76	104	1	17	-2	x	x	x
COC(=O)c1ccc(CC(=O)c2nc3ccccc3s2)cc1	102	1.2	106	-3	52	-1	x	x	x
CCOC(=O)N1CCC(=NNC(=O)Cn2ccc(C(F)(F)F)n2)CC1	102	1.2	99	-2	18	6	x	x	x
CC(=O)c1nc(-c2ccccc2)sc1C	112	1.2	89	-13	-5	17	x	x	x
Cc1cc(Cl)ccc1NC(=S)NCc1ccccc1Cl	102	0.98	101	-2	-14	2	x	x	x
Cn1c(N)c(C(=O)COC(=O)CCCOc2ccc(Cl)cc2Cl)c(=O)n(C)c1=O	103	1.1	100	-4	7	0	x	x	x
O=C(Nc1ccc(-c2nc3ccccc3s2)cc1)C1=COCCO1	126	1.4	55	-30	102	54*	77*	60*	31*
O=C(N/N=C/c1c(Cl)cccc1Cl)c1n[nH]c2c1CCCC2	128	1.6	92	-31	46	5	x	x	x
COc1ccc(C(=O)Nn2c(SCC(=O)NC3CCCCC3)nc3ccccc3c2=O)cc1	74	1.6	61	28	110	51*	9	-2	-54
CCN1CCN(CC(=O)c2c[nH]c3ccccc23)CC1	102	0.94	133*	-2	-3	-31	x	x	x
c1ccc(-c2noc(-c3ccc4c(c3)OCO4)n2)cc1	99	3.9*	46	-1	167*	66*	27	6	-63
SMILES	STAT1 activator	NF-kB neuron act	STAT3 activator	STAT1 blocker	APP 5'UTR act	STAT3 inh-1	STAT3 inh-2	NFkB inh STAT3ct	STAT1 inh STAT3c
COCCn1c(SCCCC(=O)c2ccc(Br)cc2)nnc1-c1ccncc1	83	0.81	55	19	-11	53*	45*	13*	16
COc1ccc(CNC(=O)c2cc3c(C)nc4ccccc4c3o2)c(OC)c1	73	0.65	39	30	7	79*	60*	15*	20*
Clc1ccc2nc(SCc3nnc(-c4ccccc4)o3)[nH]c2c1	92	0.88	93	9	8	9	x	x	x
CCN(C(=O)COC(=O)/C=C/c1cccc([N+](=O)[O-])c1)c1ccccc1	101	1.6	91	-3	14	14	x	x	x
COc1ccc(N2CCN(C(C)C(=O)Nc3nnc(C)s3)CC2)cc1 (stereo unspecified)	99	0.99	100	-1	21	2	x	x	x
CCCC(=O)Nc1nc2ccc3nc(C)sc3c2s1	125	2.1	81	-28	21	26	x	x	x
COc1ccc(NC2SC(=O)N(C)C2=O)cc1 (stereo unspecified)	106	0.92	107	-8	5	-6	x	x	x
CCOc1ccc(-c2noc(CCC(=O)O)n2)cc1	79	0.74	55	23	-41	59*	40	24*	10
COc1ccc2nc(Nc3nc4cc5c(cc4s3)OCO5)sc2c1	108	1.1	104	-9	-10	-5	x	x	x
Cc1ccccc1Cn1nc(C)c(NC(=O)/C=C/c2cnn(C)c2)c1C	101	1.4	102	-2	24	-1	x	x	x
COc1ccc(-c2nsc3c(N4CCCC4)ncnc23)cc1	124	0.95	60	-26	156*	53*	26	5	-74
Nc1nc(Nc2ccccc2)nc2ccccc12	105	5.5*	57	-6	155*	57*	14	-23	-92
CC(C)(C)c1ccc(C(=O)Nc2cccc3c(=O)[nH][nH]c(=O)c23)cc1	94	1.8	43	7	91	67*	-6	3	-21
O=C(COc1ccccc1C(=O)NCc1ccccn1)Nc1ccc(Br)cc1	103	1	109	-2	53	-5	x	x	x
COc1cc(NC(=S)N2CCC(C(N)=O)CC2)c(OC)cc1Cl	103	0.8	101	-4	23	6	x	x	x
O=C(CCc1ccccc1)NC(=S)NCc1ccco1	103	x	107	-3	4	-2	x	x	x
